Source: publication PMC3927397 (Journal of medicinal chemistry, 2013)
Each block holds one molecule with its values, some of them ahead of it.

Assays:
[1] = target: cytoplasmic tyrosine kinase Src (Homo sapiens, UniProt P12931); assay: Preliminary kinase screen, Src; assay type: biochemical; details: small panel of kinases
[2] = target: receptor tyrosine kinase IGFR (Homo sapiens, UniProt P08069); assay: Preliminary kinase screen, IGFR; assay type: biochemical; details: small panel of kinases
IKKβ = details: ref 22 (Kasinski et al.); cited from earlier work
PRKCβ1 = PRKCβ1 (Homo sapiens, UniProt P05771); assay: Kinase profile screen at 5 μM, PRKCβ1; assay type: biochemical; details: read-out: inhibition of PRKCβ1
Procedure, shortened: (§1)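 Most kinases used the Z'Lyte read-out: a FRET-labelled peptide, protease development, and coumarin/fluorescein emission ratio. Some used Adapta (ADP TR-FRET) or a kinase cascade. Protease- and fluorescence-interference control wells were included. Values above 100% or below 0% were taken as maximal or no inhibition.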

IRAK4 = target: T1, IRAK4 (Homo sapiens, UniProt Q9NWZ3); assay: Kinase profile screen at 5 μM, IRAK4; assay type: biochemical; details: read-out: inhibition of IRAK4
T1 sequence (Q9NWZ3 1-460): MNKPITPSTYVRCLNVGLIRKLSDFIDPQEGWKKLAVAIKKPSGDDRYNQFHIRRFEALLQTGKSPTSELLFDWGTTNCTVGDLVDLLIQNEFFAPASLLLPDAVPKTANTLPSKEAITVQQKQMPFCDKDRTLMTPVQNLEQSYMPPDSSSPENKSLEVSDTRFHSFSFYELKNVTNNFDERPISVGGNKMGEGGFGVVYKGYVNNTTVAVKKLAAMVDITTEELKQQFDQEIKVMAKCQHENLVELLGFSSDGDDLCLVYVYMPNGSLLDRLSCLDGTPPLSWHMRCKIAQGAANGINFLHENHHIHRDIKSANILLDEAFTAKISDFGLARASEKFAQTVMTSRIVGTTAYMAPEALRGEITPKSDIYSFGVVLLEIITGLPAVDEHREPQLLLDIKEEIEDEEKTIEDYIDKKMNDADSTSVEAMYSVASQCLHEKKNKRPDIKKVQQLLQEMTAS
Procedure, shortened: as §1

panel of 50 kinases = assay: Kinase profile screen, 50-kinase panel; assay type: biochemical; details: 5 μM, of fifty kinases tested
Procedure, shortened: as §1

RAF1 = RAF1 (Homo sapiens, UniProt P04049, Y340D/Y341D); assay: Z'-LYTE RAF1; assay type: biochemical; details: preliminary screen, small panel of kinases
[3] = cited from earlier work
EGFR = EGFR (Homo sapiens, UniProt P00533); assay: Kinase profile screen at 5 μM, EGFR; assay type: biochemical; details: read-out: inhibition of EGFR
Procedure, shortened: as §1

MEK1 = MEK1 (Homo sapiens, UniProt Q02750); assay: Z'-LYTE MAP2K1; assay type: biochemical; details: preliminary screen, small panel of kinases
AKT1 (PKB alpha) = AKT1 (PKB alpha) (Homo sapiens, UniProt P31749); assay: Z'-LYTE in vitro kinase assay, AKT1; assay type: biochemical; details: preliminary screen, small panel of kinases
AKT2 [4] = target: T2, AKT2 (Homo sapiens, UniProt P31751); assay: Z'-LYTE in vitro kinase assay, AKT2; assay type: biochemical; details: preliminary screen, small panel of kinases
CDK7 = CDK7 (Homo sapiens, UniProt P50613); assay: Kinase profile screen at 5 μM, CDK7; assay type: biochemical; details: read-out: inhibition of CDK7
Procedure, shortened: as §1

AKT2 [5] = target: T2, AKT2; assay: ADP Quest enzyme kinetics, Michaelis-Menten global analysis; assay type: biochemical; details: varying ATP and inhibitor concentrations
Procedure, shortened: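 Purified recombinant human AKT2 with Crosstide peptide substrate; reactions run 10-90 min using fresh samples at varying ATP and inhibitor concentrations. ADP Quest enzyme-coupled fluorescence gave total ADP, and rates came from ADP formed over time. Rates were fitted by global non-linear regression to Michaelis-Menten competitive (shared Ki and Vmax) and mixed (shared Ki, α) models, with Ki and Vmax >0.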

IKBKB (IKKβ) = target: T3, IKBKB (IKKβ) (Homo sapiens, UniProt O14920); assay: Z'-LYTE in vitro kinase assay, IKKβ; assay type: biochemical; details: preliminary screen, small panel of kinases
T3 sequence (O14920 1-756): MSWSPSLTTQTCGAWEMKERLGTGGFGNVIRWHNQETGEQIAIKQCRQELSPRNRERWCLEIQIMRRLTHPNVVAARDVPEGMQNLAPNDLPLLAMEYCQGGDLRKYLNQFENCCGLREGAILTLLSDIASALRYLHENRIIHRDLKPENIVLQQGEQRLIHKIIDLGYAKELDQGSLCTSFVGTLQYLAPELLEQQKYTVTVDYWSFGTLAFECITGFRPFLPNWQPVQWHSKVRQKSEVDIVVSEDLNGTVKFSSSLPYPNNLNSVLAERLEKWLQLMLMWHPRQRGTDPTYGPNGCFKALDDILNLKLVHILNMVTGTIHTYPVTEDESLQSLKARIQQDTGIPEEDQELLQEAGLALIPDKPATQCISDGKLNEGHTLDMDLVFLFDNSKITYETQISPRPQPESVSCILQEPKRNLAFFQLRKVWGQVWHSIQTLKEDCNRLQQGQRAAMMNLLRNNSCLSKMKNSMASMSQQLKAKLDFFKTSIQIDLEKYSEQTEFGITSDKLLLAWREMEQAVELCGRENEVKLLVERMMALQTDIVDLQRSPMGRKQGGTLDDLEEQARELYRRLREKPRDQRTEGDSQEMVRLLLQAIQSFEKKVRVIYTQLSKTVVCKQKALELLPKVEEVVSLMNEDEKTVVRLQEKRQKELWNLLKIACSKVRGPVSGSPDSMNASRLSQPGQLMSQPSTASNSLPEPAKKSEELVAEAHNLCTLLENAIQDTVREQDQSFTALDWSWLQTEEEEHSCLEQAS

KDR (VEGFR2) = KDR (VEGFR2) (Homo sapiens, UniProt P35968); assay: Z'-LYTE in vitro kinase assay, KDR; assay type: biochemical; details: read-out: inhibition of KDR
CDK2 = CDK2 (Homo sapiens, UniProt P24941); assay: Kinase profile screen at 5 μM, CDK2; assay type: biochemical; details: read-out: inhibition of CDK2
Procedure, shortened: as §1

NEK1 = target: T4, NEK1 (Homo sapiens, UniProt Q96PY6); assay: Z'-LYTE in vitro kinase assay, NEK1; assay type: biochemical; details: read-out: inhibition of NEK1
T4 sequence (Q96PY6 1-1258): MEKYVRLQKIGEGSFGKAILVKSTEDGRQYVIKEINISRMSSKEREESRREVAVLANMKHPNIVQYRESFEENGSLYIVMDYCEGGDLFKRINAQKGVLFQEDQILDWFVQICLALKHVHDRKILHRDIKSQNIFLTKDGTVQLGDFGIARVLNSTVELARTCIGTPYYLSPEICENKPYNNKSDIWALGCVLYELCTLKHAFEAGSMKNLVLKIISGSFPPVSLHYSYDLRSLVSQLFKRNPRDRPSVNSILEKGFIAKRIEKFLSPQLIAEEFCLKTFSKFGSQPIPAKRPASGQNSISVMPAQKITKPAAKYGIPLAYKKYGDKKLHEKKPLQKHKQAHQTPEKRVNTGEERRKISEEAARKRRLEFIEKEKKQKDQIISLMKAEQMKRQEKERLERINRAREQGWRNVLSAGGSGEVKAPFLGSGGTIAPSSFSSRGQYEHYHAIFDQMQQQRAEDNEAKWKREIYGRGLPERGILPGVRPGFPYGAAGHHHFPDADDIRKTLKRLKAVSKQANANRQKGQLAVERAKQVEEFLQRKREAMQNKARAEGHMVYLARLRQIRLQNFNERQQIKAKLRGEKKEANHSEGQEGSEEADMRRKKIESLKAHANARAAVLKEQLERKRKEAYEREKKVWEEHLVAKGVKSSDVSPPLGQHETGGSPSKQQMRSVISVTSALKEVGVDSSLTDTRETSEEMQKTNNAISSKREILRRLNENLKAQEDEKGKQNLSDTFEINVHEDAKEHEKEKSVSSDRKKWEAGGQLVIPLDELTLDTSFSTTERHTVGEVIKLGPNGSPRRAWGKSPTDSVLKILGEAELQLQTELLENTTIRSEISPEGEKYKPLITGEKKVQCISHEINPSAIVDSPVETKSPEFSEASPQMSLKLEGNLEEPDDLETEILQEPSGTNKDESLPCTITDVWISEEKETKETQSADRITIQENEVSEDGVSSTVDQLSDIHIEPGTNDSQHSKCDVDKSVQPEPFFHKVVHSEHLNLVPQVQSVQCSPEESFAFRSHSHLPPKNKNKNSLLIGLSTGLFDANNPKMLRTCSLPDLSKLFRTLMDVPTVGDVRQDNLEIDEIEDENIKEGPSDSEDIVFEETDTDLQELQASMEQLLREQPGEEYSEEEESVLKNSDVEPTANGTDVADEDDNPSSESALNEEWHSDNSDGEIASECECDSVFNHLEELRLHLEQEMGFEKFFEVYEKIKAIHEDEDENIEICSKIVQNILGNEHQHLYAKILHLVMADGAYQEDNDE

ACVR1B = target: T5, ACVR1B (Homo sapiens, UniProt P36896); assay: Kinase profile screen at 5 μM, ACVR1B; assay type: biochemical; details: read-out: inhibition of ACVR1B
T5 sequence (P36896 24-505): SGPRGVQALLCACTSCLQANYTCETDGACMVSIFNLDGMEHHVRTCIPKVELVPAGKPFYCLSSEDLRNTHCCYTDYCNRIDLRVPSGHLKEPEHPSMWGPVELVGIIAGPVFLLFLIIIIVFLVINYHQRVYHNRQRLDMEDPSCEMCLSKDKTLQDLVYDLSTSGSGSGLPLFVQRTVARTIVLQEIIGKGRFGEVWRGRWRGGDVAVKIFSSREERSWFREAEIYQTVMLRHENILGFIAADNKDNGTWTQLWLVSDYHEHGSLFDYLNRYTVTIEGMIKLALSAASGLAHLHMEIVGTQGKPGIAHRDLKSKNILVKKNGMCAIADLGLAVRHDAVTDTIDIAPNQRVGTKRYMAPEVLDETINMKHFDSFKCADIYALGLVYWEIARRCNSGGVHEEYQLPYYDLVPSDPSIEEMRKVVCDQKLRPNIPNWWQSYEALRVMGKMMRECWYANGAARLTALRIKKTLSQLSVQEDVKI
Procedure, shortened: as §1

CHEK1 = target: T6, CHEK1 (Homo sapiens, UniProt O14757); assay: Kinase profile screen at 5 μM, CHEK1; assay type: biochemical; details: read-out: inhibition of CHEK1
T6 sequence (O14757 1-476): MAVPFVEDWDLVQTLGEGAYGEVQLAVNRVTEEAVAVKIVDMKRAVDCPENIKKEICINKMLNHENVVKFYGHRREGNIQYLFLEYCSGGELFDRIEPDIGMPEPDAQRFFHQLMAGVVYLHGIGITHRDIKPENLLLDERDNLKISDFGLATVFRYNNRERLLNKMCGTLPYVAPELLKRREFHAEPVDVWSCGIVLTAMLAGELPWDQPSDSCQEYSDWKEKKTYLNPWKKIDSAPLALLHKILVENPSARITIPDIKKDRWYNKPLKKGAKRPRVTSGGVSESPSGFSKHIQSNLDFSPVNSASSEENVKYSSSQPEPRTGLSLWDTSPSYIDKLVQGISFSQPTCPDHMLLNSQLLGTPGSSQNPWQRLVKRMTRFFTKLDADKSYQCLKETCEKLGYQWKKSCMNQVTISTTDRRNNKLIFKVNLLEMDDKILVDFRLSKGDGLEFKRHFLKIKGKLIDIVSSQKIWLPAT
Procedure, shortened: as §1

PIM1 = PIM1 (Homo sapiens, UniProt P11309); assay: Kinase profile screen at 5 μM, PIM1; assay type: biochemical; details: read-out: inhibition of PIM1
Procedure, shortened: as §1

T2 sequence (P31751 whole entry): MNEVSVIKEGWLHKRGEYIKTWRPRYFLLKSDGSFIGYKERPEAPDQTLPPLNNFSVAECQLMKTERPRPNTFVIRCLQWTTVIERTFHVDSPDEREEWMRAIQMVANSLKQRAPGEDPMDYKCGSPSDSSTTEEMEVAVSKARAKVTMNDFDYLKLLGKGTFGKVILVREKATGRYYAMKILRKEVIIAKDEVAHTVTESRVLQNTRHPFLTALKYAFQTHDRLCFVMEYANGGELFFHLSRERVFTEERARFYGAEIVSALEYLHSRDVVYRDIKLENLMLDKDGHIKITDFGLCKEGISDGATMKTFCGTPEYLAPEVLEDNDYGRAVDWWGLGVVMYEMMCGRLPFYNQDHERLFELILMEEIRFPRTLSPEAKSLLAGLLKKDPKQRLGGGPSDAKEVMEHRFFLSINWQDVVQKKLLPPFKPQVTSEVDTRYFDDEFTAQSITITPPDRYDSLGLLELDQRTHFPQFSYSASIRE
Chain of cytoplasmic tyrosine kinase Src (P12931 whole entry): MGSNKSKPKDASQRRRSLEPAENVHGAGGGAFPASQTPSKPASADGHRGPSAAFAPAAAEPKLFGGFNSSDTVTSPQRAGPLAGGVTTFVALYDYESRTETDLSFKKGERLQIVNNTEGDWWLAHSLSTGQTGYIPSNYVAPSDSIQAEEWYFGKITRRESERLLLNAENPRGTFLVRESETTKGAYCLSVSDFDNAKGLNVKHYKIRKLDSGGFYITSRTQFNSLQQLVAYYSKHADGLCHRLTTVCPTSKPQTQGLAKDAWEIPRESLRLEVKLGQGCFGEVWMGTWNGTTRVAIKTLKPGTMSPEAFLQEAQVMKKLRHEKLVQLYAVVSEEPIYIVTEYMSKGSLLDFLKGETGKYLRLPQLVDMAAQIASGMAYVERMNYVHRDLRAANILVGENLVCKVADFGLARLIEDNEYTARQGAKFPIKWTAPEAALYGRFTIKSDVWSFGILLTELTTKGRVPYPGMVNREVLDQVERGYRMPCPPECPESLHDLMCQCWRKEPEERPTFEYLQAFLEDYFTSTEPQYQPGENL
Chain of receptor tyrosine kinase IGFR (P08069 31-1367): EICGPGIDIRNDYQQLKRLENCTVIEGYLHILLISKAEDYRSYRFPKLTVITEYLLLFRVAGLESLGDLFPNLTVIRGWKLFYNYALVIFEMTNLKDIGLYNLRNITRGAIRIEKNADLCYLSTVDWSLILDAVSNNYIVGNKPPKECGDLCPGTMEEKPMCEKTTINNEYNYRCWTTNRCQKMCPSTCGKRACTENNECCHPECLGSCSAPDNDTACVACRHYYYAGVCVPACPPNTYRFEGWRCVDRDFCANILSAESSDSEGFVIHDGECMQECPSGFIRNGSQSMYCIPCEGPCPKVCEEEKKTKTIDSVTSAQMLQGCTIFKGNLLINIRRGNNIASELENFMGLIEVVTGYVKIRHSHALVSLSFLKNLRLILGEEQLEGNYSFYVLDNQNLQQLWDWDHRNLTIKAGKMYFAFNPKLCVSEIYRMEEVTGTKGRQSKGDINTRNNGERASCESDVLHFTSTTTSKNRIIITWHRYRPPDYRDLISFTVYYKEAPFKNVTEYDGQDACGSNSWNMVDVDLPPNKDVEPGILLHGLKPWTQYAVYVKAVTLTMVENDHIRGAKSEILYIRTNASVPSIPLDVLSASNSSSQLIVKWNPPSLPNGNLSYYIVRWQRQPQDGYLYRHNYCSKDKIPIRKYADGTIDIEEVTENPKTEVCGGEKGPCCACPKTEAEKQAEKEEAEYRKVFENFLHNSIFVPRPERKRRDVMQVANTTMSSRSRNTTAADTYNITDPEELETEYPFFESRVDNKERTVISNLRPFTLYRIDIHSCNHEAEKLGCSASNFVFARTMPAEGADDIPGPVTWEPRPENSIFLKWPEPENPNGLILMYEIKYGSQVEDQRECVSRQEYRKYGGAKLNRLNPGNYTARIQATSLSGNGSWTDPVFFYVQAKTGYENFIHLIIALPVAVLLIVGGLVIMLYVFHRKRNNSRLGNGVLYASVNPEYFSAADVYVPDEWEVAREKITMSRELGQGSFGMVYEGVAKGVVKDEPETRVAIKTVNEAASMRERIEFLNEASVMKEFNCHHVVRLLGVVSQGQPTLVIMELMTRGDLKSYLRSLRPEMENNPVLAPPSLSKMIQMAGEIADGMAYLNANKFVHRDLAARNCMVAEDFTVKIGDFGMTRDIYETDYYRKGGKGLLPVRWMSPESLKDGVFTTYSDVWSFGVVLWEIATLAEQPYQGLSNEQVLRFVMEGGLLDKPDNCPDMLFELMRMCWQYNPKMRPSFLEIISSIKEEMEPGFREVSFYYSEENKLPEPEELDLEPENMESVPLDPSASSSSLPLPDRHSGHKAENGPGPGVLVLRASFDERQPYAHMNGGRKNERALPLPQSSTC
Chain of AKT1 (PKB alpha) (P31749 whole entry): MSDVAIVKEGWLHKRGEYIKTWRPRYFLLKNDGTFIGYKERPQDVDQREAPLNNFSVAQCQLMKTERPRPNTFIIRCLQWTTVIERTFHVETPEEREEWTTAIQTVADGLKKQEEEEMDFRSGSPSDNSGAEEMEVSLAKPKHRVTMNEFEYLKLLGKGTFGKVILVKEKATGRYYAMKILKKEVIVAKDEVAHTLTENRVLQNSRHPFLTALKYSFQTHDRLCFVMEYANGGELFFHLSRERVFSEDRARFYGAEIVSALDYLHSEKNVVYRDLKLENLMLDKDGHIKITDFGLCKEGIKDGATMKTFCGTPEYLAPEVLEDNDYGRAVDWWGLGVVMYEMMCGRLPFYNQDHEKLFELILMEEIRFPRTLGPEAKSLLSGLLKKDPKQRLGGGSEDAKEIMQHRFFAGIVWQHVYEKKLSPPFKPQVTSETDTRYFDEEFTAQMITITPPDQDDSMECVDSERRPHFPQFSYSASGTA
Chain of KDR (VEGFR2) (P35968 20-1356): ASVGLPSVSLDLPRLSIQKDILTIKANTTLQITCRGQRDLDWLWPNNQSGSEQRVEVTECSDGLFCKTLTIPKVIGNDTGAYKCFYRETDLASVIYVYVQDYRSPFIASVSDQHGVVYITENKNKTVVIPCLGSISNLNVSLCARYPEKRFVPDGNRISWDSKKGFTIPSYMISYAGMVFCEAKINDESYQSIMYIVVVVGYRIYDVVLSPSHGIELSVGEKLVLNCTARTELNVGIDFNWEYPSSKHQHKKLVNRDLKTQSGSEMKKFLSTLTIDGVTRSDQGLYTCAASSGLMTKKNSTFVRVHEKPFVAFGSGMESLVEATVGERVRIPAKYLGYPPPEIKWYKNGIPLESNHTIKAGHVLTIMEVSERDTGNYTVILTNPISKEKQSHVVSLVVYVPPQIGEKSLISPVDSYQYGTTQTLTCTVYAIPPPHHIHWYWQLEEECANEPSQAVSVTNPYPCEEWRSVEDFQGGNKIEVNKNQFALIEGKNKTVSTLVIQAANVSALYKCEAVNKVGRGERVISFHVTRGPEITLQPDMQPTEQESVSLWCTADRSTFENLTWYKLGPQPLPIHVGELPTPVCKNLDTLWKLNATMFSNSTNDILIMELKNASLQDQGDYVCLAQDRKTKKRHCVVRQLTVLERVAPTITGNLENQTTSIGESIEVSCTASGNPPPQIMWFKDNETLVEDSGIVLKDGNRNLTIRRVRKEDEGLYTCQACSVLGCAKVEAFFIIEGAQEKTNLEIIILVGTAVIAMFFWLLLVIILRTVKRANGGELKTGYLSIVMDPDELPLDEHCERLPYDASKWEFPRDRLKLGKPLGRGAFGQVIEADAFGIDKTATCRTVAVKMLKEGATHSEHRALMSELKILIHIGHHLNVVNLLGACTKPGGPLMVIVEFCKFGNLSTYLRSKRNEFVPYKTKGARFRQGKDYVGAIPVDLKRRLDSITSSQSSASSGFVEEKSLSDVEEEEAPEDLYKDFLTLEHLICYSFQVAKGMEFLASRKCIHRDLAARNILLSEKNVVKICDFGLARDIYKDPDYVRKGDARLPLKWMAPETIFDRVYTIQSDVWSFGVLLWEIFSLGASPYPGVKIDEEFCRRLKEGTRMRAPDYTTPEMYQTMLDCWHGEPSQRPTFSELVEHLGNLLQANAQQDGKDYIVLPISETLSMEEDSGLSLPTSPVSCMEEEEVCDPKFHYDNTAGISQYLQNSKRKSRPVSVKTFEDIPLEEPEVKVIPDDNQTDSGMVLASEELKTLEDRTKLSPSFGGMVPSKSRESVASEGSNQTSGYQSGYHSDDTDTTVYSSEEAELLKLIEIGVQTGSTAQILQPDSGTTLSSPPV
Chain of PRKCβ1 (P05771 whole entry): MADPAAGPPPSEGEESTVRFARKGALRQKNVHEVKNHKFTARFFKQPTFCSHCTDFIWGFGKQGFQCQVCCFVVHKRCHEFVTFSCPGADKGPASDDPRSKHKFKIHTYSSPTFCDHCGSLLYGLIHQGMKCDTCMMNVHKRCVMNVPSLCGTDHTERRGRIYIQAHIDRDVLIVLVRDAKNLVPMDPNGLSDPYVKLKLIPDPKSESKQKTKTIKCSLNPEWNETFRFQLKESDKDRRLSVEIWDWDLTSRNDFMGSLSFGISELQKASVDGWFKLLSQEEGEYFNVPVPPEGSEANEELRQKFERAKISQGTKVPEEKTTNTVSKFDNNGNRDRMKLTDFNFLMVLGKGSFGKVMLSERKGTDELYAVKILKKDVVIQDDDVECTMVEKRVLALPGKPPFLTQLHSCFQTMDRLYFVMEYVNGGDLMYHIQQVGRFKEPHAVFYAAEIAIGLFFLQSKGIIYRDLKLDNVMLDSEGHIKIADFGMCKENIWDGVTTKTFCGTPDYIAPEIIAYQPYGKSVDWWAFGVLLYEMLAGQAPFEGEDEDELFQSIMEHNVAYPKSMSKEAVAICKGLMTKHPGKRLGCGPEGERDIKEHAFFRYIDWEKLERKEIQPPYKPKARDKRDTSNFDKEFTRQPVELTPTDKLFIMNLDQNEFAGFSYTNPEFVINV

inhibition of Src [1]: weak effect
inhibition of IGFR [2]: no measurable inhibition
SMILES: O=C1/C(=C/c2ccccc2F)CNC/C1=C\c1ccccc1F [Compound 3, 3,5-bis(2-flurobenzylidene)piperidin-4-one]
mechanism of IKKβ blockade (IKKβ): mixed mechanism

inhibition at 5 µM (PRKCβ1): ≥ 85%
inhibition at 5 µM (IRAK4): ≤ 10%
number of kinases inhibited at ≤40% (panel of 50 kinases): 28
number of kinases with 40-80% inhibition (modestly blocked) (panel of 50 kinases): twelve
inhibition of RAF1 (RAF1): moderate inhibition
inhibition at 5 µM (EGFR): ≤ 10%
inhibition of MEK1 (MEK1): moderate inhibition
inhibition of AKT1 (AKT1 (PKB alpha)): significantly increased blocking action
inhibition of AKT2 (AKT2 [4]): significantly increased blocking action
inhibition at 5 µM (CDK7): ≤ 10%
α (mixed-model parameter, global analysis of Michaelis-Menten graph) (AKT2 [5]): 31
inhibition of IKKβ (IKBKB (IKKβ)): moderate inhibition
inhibition at 5 µM (KDR (VEGFR2)): ≥ 85%
inhibition at 5 µM (CDK2): ≤ 10%
inhibition at 5 µM (NEK1): ≥ 85%
inhibition at 5 µM (ACVR1B): ≤ 10%
inhibition of Src [1]: weak effect
inhibition at 5 µM (CHEK1): ≥ 85%
inhibition at 5 µM (PIM1): ≤ 10%
inhibition of IGFR [2]: no measurable inhibition
SMILES: O=C1/C(=C/c2ccccn2)CNC/C1=C\c1ccccn1 [Compound 4, 3,5-Bis(2-pyridinylmethylidene)-4-piperidone]
kinase suppression by comparison with curcumin [3]: ≥ 10 fold
